A selection: hits, their analogues and other compounds. The true share with any hit is near 2.1%.
Hck Nef HTS = human Hck-Nef kinase inhibition; AID 463187; Recombinant Hck-YEEI plus Nef, Z-Lyte FRET kinase assay; inhibition, % at 20 µM; P08631; 0.68% of 220,000 active;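 active = Hck-Nef kinase inhibition above about 50%, limit read from the data; inactive = inhibition below that limit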;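 note: 0% = DMSO with Hck plus Nef and 100% = Hck alone without Nef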
Target sequence (P08631 whole entry, looked up): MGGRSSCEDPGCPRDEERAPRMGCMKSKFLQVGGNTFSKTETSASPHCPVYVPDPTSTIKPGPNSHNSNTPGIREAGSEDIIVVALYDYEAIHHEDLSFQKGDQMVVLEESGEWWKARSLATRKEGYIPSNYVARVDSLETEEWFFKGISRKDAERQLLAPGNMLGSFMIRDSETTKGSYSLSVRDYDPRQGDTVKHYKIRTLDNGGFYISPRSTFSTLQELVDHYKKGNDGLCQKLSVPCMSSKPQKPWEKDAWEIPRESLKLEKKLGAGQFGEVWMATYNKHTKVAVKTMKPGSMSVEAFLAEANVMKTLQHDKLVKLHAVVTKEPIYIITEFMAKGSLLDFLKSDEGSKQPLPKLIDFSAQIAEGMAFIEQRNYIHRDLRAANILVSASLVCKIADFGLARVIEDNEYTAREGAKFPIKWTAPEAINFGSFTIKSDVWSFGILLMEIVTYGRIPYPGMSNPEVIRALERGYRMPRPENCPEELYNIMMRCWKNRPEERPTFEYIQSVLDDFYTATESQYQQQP
RanGTP-Impb inh = inhibitors of RanGTP-importin-beta interaction, primary screen, biochemical, FRET, CFP-Ran, YFP-importin-beta, homogeneous; 1.1% of 300,000 active; AID 2216; inhibition, % (concentration not given with the values); cell-free CFP-Ran/YFP-importin-beta FRET ratio;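 active = more than half of the replicate wells show a fall in the fluorescence ratio signal beyond about 16%, limit read from the data, passing the limit was not always enough; inconclusive = exactly half of the replicate wells pass the set limit; inactive = fewer than half of replicates pass the limit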;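 note: 0% = DMSO wells and 100% = Ran loaded with GDP instead of GTP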
Runt-CBFb FRET = inhibitors of human RUNX1 Runt domain binding to CBFb; Q01196+Q13951; Cerulean-Runt/Venus-CBFb FRET ratio 530/480, 1 h; inhibition, % at 20 µM; 0.46% of 220,000 active;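 active = inhibition over about 50% at 20 µM in the single-dose screen, limit read from the data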;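 note: 0% = DMSO wells and 100% = excess unlabeled CBFb competitor control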
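Measured by: fluorescence energy transfer, 422 nm excitation, 530/480 nm emission; Assay system: Cerulean-Runt domain; Medium: Tris pH 7.5 buffer with BSA; Measure: loss of energy transfer signal; Controls: 5 µM unlabeled CBFb as full-inhibition high control; Incubation: protein complex preformed 1 h, compound exposure 1 h, room temperature, dark.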
TNF necrop inh = blocks TNF-alpha induced death of Jurkat FADD-/- cells. activation (protection from cell death), % at 10 µM. 0.068% of 220,000 active. Jurkat FADD-/- TNF necroptosis rescue, ATP luminescence, 24 h; 0 = TNF only, 100 = no-TNF cells;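 active = activation, meaning protection from cell death, of at least 50% relative to plate controls; inactive = activation below 50%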;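 note: necroptosis triggered by 40 ng/mL TNF-alpha added together with compound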
Runt-SMMHC FRET = Runt domain-CBFb-SMMHC interaction inhibition; Q01196+Q13951; Cerulean-Runt/Venus-CBFb-SMMHC FRET ratio 530/480, 1 h; inhibition, % at 20 µM; 0.74% of 220,000 active;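 active = mean inhibition across duplicate retests at 20 µM reaching about 50%, limit read from the data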;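 note: 0% = DMSO wells and 100% = wells with excess untagged CBFb-SMMHC; inhibitors lower the FRET ratio by blocking Runt binding to CBFb-SMMHC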
zVAD death inh = blocks zVAD induced death of L929 cells; 0.38% of 220,000 active; viability rescue, % at 10 µM; AID 1377; L929 zVAD necroptosis rescue, ATP luminescence, 24 h; with zVAD 60 µM;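 active = activation, scaled between plate controls, above about 75%, limit read from the data; inactive = activation under that limit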;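 note: 0% = zVAD with DMSO and 100% = DMSO alone without zVAD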
zVAD necrop conf = confirmed blocker of zVAD induced death in L929 cells | 16% of 760 active | activation (protection from necroptosis), % at 10 µM | shares compounds with zVAD death inh | AID 463117 | L929 zVAD-induced necroptosis rescue, ATP luminescence, 24 h;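 active = mean protection from necroptosis of at least 50% over duplicate tests; inactive = mean protection below 50%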;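 note: 0% = cells with zVAD alone and 100% = vehicle cells without zVAD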
* = called active by the depositor.

`COc1cc(NC(=O)c2cnc(N)s2)cc(C(=O)Nc2cccc(C(F)(F)F)c2)c1` gave Hck Nef HTS 32, RanGTP-Impb inh -2, Runt-CBFb FRET 0, TNF necrop inh 6, Runt-SMMHC FRET -18, zVAD death inh 79* and zVAD necrop conf 74*.
For O=C(OCn1ncc(Cl)c(Cl)c1=O)c1ccccc1Cl the results were Hck Nef HTS 0, RanGTP-Impb inh -2, Runt-CBFb FRET 0, TNF necrop inh 9, Runt-SMMHC FRET 4, zVAD death inh 102* and zVAD necrop conf 64*.
COc1ccc(N/N=C(/C(N)=O)C2=NC(C)(C)Cc3ccccc32)cc1 was read as Hck Nef HTS 54*, RanGTP-Impb inh 3, Runt-CBFb FRET -5, TNF necrop inh 2, Runt-SMMHC FRET -5, zVAD death inh 76* and zVAD necrop conf 39.
C=CCOc1c(Br)cc(/C=C2/C(=O)ON=C2C)cc1OC was read as RanGTP-Impb inh 6.
`CCOc1ccc(-c2ccc3nnc(SCC(=O)NCC4CCCO4)n3n2)cc1` (stereo unspecified) gave RanGTP-Impb inh 3.
Screening CN(C)S(=O)(=O)c1ccc(NC(=O)c2cc3ccccc3o2)cc1 returned Hck Nef HTS 4, RanGTP-Impb inh inconclusive, Runt-CBFb FRET -2, TNF necrop inh -1, Runt-SMMHC FRET 1, zVAD death inh 92* and zVAD necrop conf 4.
Cc1cc(C)cc(C(=O)N2CCN(c3ccccn3)CC2)c1 was read as Hck Nef HTS 19, RanGTP-Impb inh inconclusive, Runt-CBFb FRET -2, TNF necrop inh -1, Runt-SMMHC FRET 1 and zVAD death inh 5.
`CCOc1ccc(NC(=O)Nc2ccc3nsnc3c2)cc1` gave Hck Nef HTS 19, RanGTP-Impb inh -3, Runt-CBFb FRET -3, TNF necrop inh -1, Runt-SMMHC FRET -9, zVAD death inh 81* and zVAD necrop conf 1.
`O=c1[nH][nH]cc1C=Nc1ccccc1O` gave Hck Nef HTS 1, RanGTP-Impb inh 0, Runt-CBFb FRET 4, TNF necrop inh 8, Runt-SMMHC FRET 0, zVAD death inh 75* and zVAD necrop conf 13.
Screening NC(=O)C1CCN(C(=O)CC2(CC(=O)O)CCCC2)CC1 returned RanGTP-Impb inh -1.
`CCC(C)n1c(-c2ccco2)nc2nc3ccccc3nc21` (stereo unspecified) gave Hck Nef HTS 28, RanGTP-Impb inh 1, TNF necrop inh -2, Runt-SMMHC FRET 10 and zVAD death inh 0.
Screening O=c1[nH]c2ccccc2nc1/C=C/c1ccc(O)cc1 returned Hck Nef HTS 18, RanGTP-Impb inh inconclusive, Runt-CBFb FRET -196, TNF necrop inh -6, Runt-SMMHC FRET -16, zVAD death inh 81* and zVAD necrop conf 82*.
`COC(=O)c1ccc(NC(=O)Nc2ccc(OC)cc2)cc1` gave Hck Nef HTS 17, RanGTP-Impb inh -3, Runt-CBFb FRET 0, TNF necrop inh 5, Runt-SMMHC FRET -4, zVAD death inh 83* and zVAD necrop conf 2.
For Cc1cc(C)c2cc(C#N)c(NCCOC(=O)c3ccccc3C)nc2c1 the results were Hck Nef HTS 10, RanGTP-Impb inh 8, Runt-CBFb FRET 3, TNF necrop inh -5, Runt-SMMHC FRET 8 and zVAD death inh 0.
Screening O=c1cc(-c2cccnc2)oc2c1ccc1ccccc12 returned Hck Nef HTS 35, RanGTP-Impb inh -2, Runt-CBFb FRET -2, TNF necrop inh -11, Runt-SMMHC FRET 0, zVAD death inh 75* and zVAD necrop conf 2.
Cc1ccn2c(NC(C)(C)C)c(-c3cccs3)nc2c1 was read as Hck Nef HTS 5, RanGTP-Impb inh -7, Runt-CBFb FRET -2, TNF necrop inh 0, Runt-SMMHC FRET -5 and zVAD death inh 0.
Screening CCOC(=O)C1=C(CSc2nc3c(cc2C#N)CCC3)OC(N)=C(C#N)C1c1ccccc1 (stereo unspecified) returned Hck Nef HTS 1, RanGTP-Impb inh 12, TNF necrop inh 1, Runt-SMMHC FRET 30 and zVAD death inh 2.
`CC(=O)N1CCc2cc(S(=O)(=O)NCC(=O)NCc3ccc(Cl)cc3)ccc21` gave RanGTP-Impb inh -1.
`CCOC(=O)c1cccc(NC(=O)Nc2ccc(OCC)cc2)c1` gave Hck Nef HTS 14, RanGTP-Impb inh -15, Runt-CBFb FRET -1, TNF necrop inh -2, Runt-SMMHC FRET 2, zVAD death inh 76* and zVAD necrop conf 2.
`CC1(NC(=O)CC[N+](C)(C)CCO)CS(=O)(=O)CC1S(=O)(=O)[O-]` (stereo unspecified) gave Hck Nef HTS 0, RanGTP-Impb inh 7, Runt-CBFb FRET 3, TNF necrop inh 1, Runt-SMMHC FRET -8 and zVAD death inh -1.
For Cc1ccc(NC(=O)c2cccc(OCc3c(C)noc3C)c2)cc1 the results were Hck Nef HTS 0, RanGTP-Impb inh 1, Runt-CBFb FRET -2, TNF necrop inh -2, Runt-SMMHC FRET -4, zVAD death inh 79* and zVAD necrop conf 10.
For COc1ccc(C(=O)Nc2nccs2)cc1OC the results were Hck Nef HTS 12, RanGTP-Impb inh 4, Runt-CBFb FRET -2, TNF necrop inh 30, Runt-SMMHC FRET -4, zVAD death inh 80* and zVAD necrop conf 46.
COc1ccc(N(CC(=O)NCc2ccco2)C(=O)CCC(=O)Nc2nccs2)cc1 was read as RanGTP-Impb inh -1.
Screening COc1ccccc1C1CCN(Cc2c(C)[nH]c3ccccc23)CC1 returned Hck Nef HTS 4, RanGTP-Impb inh -1, Runt-CBFb FRET 1, TNF necrop inh -2, Runt-SMMHC FRET 1, zVAD death inh 76* and zVAD necrop conf 28.
For c1ccc2c(c1)nc(N1CCOCC1)c1c3ccccc3[nH]c21 the results were Hck Nef HTS 2, RanGTP-Impb inh 0, Runt-CBFb FRET 16, TNF necrop inh 1, Runt-SMMHC FRET 31, zVAD death inh 82* and zVAD necrop conf 4.
O=C(OCc1cc(=O)n2cc(Br)ccc2n1)c1ccc(Cl)c(S(=O)(=O)NCc2ccccc2)c1 was read as Hck Nef HTS 3, RanGTP-Impb inh 3, Runt-CBFb FRET -1, TNF necrop inh 3, Runt-SMMHC FRET 1 and zVAD death inh 0.
Screening CN(C)Cc1cc(C(C)(C)C)cc(C(C)(C)C)c1O returned Hck Nef HTS 4, RanGTP-Impb inh 2, Runt-CBFb FRET -1, TNF necrop inh -3, Runt-SMMHC FRET -1 and zVAD death inh 2.
Cc1ccc(NC2=CC(=O)CC(c3ccccc3)C2)cc1 (stereo unspecified) was read as Hck Nef HTS -1, RanGTP-Impb inh inconclusive, Runt-CBFb FRET -1, TNF necrop inh -4, Runt-SMMHC FRET 1 and zVAD death inh 2.

Screens deposited in PubChem BioAssay by several laboratories.
